In ChEMBL document CHEMBL1138340, “Cannabilactones: a novel class of CB2 selective agonists with peripheral analgesic activity” (J Med Chem, 2007):
The source made the active and inactive calls.

Key:
[1] = Selectivity of mouse CB2 receptor over rat CB1 receptor
In short: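 Ratio of Ki values from [3H]CP55,940 displacement using rat brain synaptosomal membranes (CB1) and mouse spleen membranes (CB2). Both incubated 1 h at 30 °C in TME with 0.1% BSA. IC50 from three independent experiments converted to Ki by Cheng–Prusoff.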

Cannabinoid receptor 2 = Cannabinoid receptor 2 (Mus musculus, UniProt P47936); test: Displacement of [3H]CP-55940 from CB2 receptor in mouse spleen membranes; format: cell membranes, Membrane
Cannabinoid receptor 2, sequence (P47936 whole entry): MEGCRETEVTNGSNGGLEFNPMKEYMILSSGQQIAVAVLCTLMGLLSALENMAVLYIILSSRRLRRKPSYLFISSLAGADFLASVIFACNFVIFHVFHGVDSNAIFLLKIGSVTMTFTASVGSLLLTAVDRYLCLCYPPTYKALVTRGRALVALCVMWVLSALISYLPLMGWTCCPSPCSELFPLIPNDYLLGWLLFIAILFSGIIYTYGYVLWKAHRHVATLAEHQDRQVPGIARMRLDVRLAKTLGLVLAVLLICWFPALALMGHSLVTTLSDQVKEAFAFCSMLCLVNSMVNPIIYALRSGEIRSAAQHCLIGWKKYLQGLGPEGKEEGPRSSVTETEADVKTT
In short: (§1)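 Competitive displacement of [3H]CP55,940 (3.08 nM) from rat forebrain synaptosomal membranes (CB1) or frozen mouse spleen membranes (CB2), 40–50 µg protein. Test ligand at eight concentrations in DMSO. Incubation 1 h at 30 °C in TME buffer (25 mM Tris, 5 mM MgCl2, 1 mM EDTA) with 0.1% BSA. Nonspecific binding defined with 200 nM CP55,940. Bound ligand separated by rapid filtration and read by scintillation counting. Data from three independent experiments fitted by four-parameter logistic to give IC50, converted to Ki by Cheng–Prusoff.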

Cannabinoid receptor 1 = Cannabinoid receptor 1 (Rattus norvegicus, UniProt P20272); test: Displacement of [3H]CP-55940 from CB1 receptor in rat brain synaptosomes; format: subcellular
Cannabinoid receptor 1, sequence (P20272 whole entry): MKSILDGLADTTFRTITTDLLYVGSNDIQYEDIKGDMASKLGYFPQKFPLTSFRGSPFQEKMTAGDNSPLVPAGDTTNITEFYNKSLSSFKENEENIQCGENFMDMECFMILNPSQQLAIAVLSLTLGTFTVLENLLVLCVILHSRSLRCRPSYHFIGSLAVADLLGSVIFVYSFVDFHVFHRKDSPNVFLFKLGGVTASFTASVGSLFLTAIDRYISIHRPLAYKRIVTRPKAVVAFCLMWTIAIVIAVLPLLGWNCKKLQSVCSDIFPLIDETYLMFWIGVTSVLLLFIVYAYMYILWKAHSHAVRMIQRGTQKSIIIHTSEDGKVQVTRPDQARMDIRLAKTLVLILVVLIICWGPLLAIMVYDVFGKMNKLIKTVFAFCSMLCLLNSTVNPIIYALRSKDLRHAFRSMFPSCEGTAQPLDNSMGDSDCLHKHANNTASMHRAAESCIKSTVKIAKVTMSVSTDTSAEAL
In short: as §1, with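 “Test” for “Competitive displacement of [3H]CP55,940 (3.08 nM) from rat forebrain synaptosomal membranes (CB1) or frozen mouse spleen membranes (CB2), 40–50 µg protein. Test”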

[2] = target: Cannabinoid receptor 2 (Mus musculus) (UniProt P47936); test: Agonist activity at CB2 receptor in mouse spleen membranes at 1 uM after 2 hrs by [35S]GTP-gamma-S binding assay; format: functional, cell membranes; details: Membrane
Cannabinoid receptor 2 (Mus musculus), sequence (P47936 whole entry): as the sequence (P47936 whole entry) above
In short: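 Mouse spleen lysed in a cell disruption bomb, centrifuged at 1000 g then 175000 g, and resuspended in TME with 0.1% BSA. Membranes (24–40 µg) incubated 2 h at 30 °C with test compound at 1 µM, 30 µM GDP and 0.05 nM [35S]GTPγS. Nonspecific binding defined with 10 µM unlabeled GTPγS. Bound label measured after GF/B filtration by scintillation counting. Reported with standard deviations.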

[3] = target: Cannabinoid receptor 2 (Mus musculus) (UniProt P47936); test: Agonist activity at CB2 receptor in mouse spleen membranes assessed as inhibition of forskolin-stimulated cAMP production; format: functional, cell membranes; details: Membrane
Rattus norvegicus [4] = test: Antinociceptive activity in sc dosed Sprague-Dawley rat assessed as paw withdrawal latency to radiant heat after 20 mins; format: functional
In short: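 Male Sprague–Dawley rats, 200–300 g. Drug in DMSO, 50 µL, injected subcutaneously into the plantar hindpaw 20 min before testing. […] A50 (dose giving 50% MPE) taken from dose–response curves by Tallarida–Murray. n=6 per group, mean ± SEM.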

Rattus norvegicus [5] = test: Neurotoxicity in Sprague-Dawley rat assessed as ambulation on rotarod apparatus at 3.3 mg/kg, ip after 15 mins; format: toxicity, organism-based; design: dose 3.3 mg/kg, route intraperitoneal; details: in vivo, 0.25 h
In short: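 Rats trained to stay 180 s on a rotarod at 10 rpm. Drug given i.p. at 3.3 mg/kg. Time to fall recorded 15 min after dosing, with a 180 s cutoff; comparison is to vehicle baseline.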

Row | SMILES | Ratio Ki [1] | Ki (Cannabinoid receptor 2) [nM] | Ki (Cannabinoid receptor 1) [nM] | Activity [2] [%] | Activity [3] | A50 (Rattus norvegicus [4]) [mg/kg] | Activity (Rattus norvegicus [5])
1 | CCCCCCC(C)(C)c1cc(O)c2c(c1)OC(C)(C)c1ccc(O)cc1-2 | 0.54 | 4.8 |  |  |  |  | 
2 | CCCCCCC(C)(C)c1cc(O)c2c(c1)oc(=O)c1ccc(C)cc12 |  | 3.1 | 39 |  |  |  | 
3 | CCCCCCC(C)(C)c1cc(O)c2c(c1)oc(=O)c1ccc(OC)cc12 | 54 | 6.7 | 360 | 50 | Active | 1.6 | 
4 | Cc1c(C(=O)c2cccc3ccccc23)c2cccc3c2n1[C@H](CN1CCOCC1)CO3 |  |  |  | 56 |  |  | 
5 | CCCCCCC(C)(C)c1cc(O)c2c(c1)OC(C)(C)c1ccc(C)cc1-2 | 0.86 | 1.1 | 0.95 |  |  |  | 
6 | CCCCCCC(C)(C)c1cc(O)c2c(c1)OC(C)(C)c1ccc(OC)cc1-2 | 0.92 | 5.9 | 5.4 | 42 |  |  | 
7 | CCCCCCC(C)(C)c1cc(O)c2c(c1)oc(=O)c1ccc(O)cc12 | 490 | 0.82 | 400 | 55 | Active | 4.5 | Non-toxic
